The text below walks through data of paper PMC3086141 (Circulation. Cardiovascular interventions, 2011).

SMILES strings stand for the structures.

Data set [1] is described as follows: Quantification of bivalirudin concentration in plasma of PCI patients. It counts as in vivo. Conditions: both, human, iv, Residual plasma drug levels two hours after discontinuation of infusion, 2 h POST, LC/MS/MS. In outline:
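Test compound given to 22 PCI patients as an IV bolus followed by continuous infusion. Plasma sampled at baseline, about 5 min post-bolus, 30 min into infusion (or at PCI end if earlier), and 5 min, 15 min and 2 h after infusion stopped. Levels measured by LC/MS/MS with a […] detection threshold. Data given as mean ± SD.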

The conditions of data set [2]: PCI patients; bolus of 1.0 mg/kg followed by infusion of 2.5 mg/kg/h; cited from earlier work.

As to `CC[C@H](C)[C@H](NC(=O)[C@H](CCC(=O)O)NC(=O)[C@H](CCC(=O)O)NC(=O)[C@H](Cc1ccccc1)NC(=O)[C@H](CC(=O)O)NC(=O)CNC(=O)[C@H](CC(N)=O)NC(=O)CNC(=O)CNC(=O)CNC(=O)CNC(=O)[C@@H]1CCCN1C(=O)[C@H](CCCNC(=N)N)NC(=O)[C@@H]1CCCN1C(=O)[C@H](N)Cc1ccccc1)C(=O)N1CCC[C@H]1C(=O)N[C@@H](CCC(=O)O)C(=O)N[C@@H](CCC(=O)O)C(=O)N[C@@H](Cc1ccc(O)cc1)C(=O)N[C@@H](CC(C)C)C(=O)O` [bivalirudin], in data set [1], the level at time molar is 200 nM. For the same compound, in data set [2], the “Mean steady-state bivalirudin plasma levels, original dosage” value was 5.6 µM and the “Terminal half-life, original dosage” value was 25 min.
